In brackets after ≈: the same amount, converted by molar mass.
Tests used:
Saccharomyces cerevisiae [1] = experiment: Minimum growth-inhibitory concentration against Saccharomyces cerevisiae ATCC 9763 by agar dilution method by the suspension of a fungi containing ~5 x 10e (7) cells/mL.; assay type: functional
Method in brief: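 Agar dilution on Sabouraud–dextrose agar plates with graded compound concentrations. A loopful of yeast suspension (about 5 × 10⁷ cells/mL) was streaked on the surface. Plates were incubated at 30 °C for 3 days. MIC is the lowest concentration with no detectable growth.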

[2] = biological target: P-glycoprotein (ABCB1, MDR1) (Homo sapiens, UniProt P08183); experiment: (§1) Human MDR1 Pgp inhibitory activity by using standard calcein-AM efflux method with the human leukemia CEM cells.; assay type: cell-based, CCRF-CEM; details: probe calcein-AM; for IC50: human, human leukemia CEM cells
[3] = biological target: T1, ATP-dependent translocase ABCB1 (Homo sapiens, UniProt P08183); experiment: Direct comparison of the antifungal activities with the relative Pgp-inhibitory potencies, calculated by comparing ug/mL IC50(or IC20).; assay type: functional
Saccharomyces cerevisiae [4] = experiment: Relative antifungal activity (against Saccharomyces cerevisiae) compared to AbA
[5] = biological target: T1, ATP-dependent translocase ABCB1; experiment: as §1; assay type: cell-based, CCRF-CEM

T1 sequence (P08183 whole entry): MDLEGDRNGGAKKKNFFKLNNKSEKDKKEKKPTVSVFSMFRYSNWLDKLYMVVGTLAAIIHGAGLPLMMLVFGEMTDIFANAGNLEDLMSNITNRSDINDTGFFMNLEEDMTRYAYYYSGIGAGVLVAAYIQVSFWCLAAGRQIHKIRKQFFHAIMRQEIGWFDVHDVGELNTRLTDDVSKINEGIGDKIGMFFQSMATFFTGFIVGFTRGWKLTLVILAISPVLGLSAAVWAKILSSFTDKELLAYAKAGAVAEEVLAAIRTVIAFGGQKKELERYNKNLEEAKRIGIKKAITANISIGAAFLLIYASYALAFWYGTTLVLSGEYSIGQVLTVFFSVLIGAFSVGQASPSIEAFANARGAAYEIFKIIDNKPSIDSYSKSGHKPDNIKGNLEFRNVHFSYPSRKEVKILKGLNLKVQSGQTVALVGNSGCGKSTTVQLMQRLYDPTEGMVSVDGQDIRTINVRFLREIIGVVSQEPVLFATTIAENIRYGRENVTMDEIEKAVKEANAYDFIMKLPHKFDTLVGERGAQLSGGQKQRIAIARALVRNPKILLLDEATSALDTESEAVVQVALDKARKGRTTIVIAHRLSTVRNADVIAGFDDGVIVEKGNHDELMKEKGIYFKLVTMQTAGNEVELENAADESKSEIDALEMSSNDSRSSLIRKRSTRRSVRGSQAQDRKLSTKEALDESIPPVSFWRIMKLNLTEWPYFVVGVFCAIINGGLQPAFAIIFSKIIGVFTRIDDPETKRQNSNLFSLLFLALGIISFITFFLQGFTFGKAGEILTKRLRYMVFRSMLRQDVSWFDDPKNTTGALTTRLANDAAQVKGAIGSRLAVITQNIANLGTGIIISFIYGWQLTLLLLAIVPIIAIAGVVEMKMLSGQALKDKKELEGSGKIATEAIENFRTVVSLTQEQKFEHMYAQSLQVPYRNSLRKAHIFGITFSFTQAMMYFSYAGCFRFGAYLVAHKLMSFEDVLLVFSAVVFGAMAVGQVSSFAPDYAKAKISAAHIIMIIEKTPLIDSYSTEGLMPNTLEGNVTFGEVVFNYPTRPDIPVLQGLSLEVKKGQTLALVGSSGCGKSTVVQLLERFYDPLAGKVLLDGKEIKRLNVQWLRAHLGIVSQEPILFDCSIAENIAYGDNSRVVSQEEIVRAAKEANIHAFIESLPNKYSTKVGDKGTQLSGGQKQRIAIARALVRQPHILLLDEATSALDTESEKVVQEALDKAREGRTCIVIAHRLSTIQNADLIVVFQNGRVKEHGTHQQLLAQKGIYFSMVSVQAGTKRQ
P-glycoprotein (ABCB1, MDR1), sequence (P08183 whole entry): as above

Compound: CC[C@@H](C)[C@@H]1NC(=O)[C@@H]2CCCN2C(=O)[C@H](Cc2ccccc2)N(C)C(=O)[C@H](C2CCCCC2)NC(=O)[C@H](C(C)C)N(C)C(=O)[C@@H]([C@@H](C)CC)OC(=O)[C@H](C(C)(C)O)N(C)C(=O)[C@H](CC(C)C)NC(=O)[C@H](C(C)C)N(C)C1=O [listing 1 of 2 here]
- MIC (Saccharomyces cerevisiae [1]): 1.6 µg/mL (≈ 1.46 µM)

Compound: CC[C@@H](C)[C@@H]1NC(=O)[C@@H]2CCCN2C(=O)[C@H]([C@H](O)c2ccccc2)N(C)C(=O)[C@H](Cc2ccccc2)NC(=O)[C@H](C(C)C)N(C)C(=O)[C@@H]([C@@H](C)CC)OC(=O)[C@H](C(C)(C)O)N(C)C(=O)[C@H](CC(C)C)NC(=O)[C@H](C(C)C)N(C)C1=O
- IC50 [2]: 2.15 µM
- IC20 [2]: 0.81 µM
- Pgp AbA/analogue ratio [3]: 1
- antifungal AbA/analogue ratio (Saccharomyces cerevisiae [4]): 0.5

Compound: CC[C@@H](C)[C@@H]1NC(=O)CCCCCCCNC(=O)[C@H](C(C)C)N(C)C(=O)[C@@H]([C@@H](C)CC)OC(=O)[C@H](C(C)(C)O)N(C)C(=O)[C@H](CC(C)C)NC(=O)[C@H](C(C)C)N(C)C1=O [listing 1 of 2 here]
- IC50 [2]: 7.42 µM
- IC20 [2]: 2.63 µM
- Pgp AbA/analogue ratio [3]: 0.4
- antifungal AbA/analogue ratio (Saccharomyces cerevisiae [4]): < 0.016

Compound: CC[C@@H](C)[C@@H]1NC(=O)[C@@H]2CCCN2C(=O)[C@H](Cc2ccccc2)N(C)C(=O)[C@H](Cc2ccccc2)NC(=O)[C@H](C(C)C)N(C)C(=O)[C@@H]([C@@H](C)CC)OC(=O)CN(C)C(=O)[C@H](CC(C)C)NC(=O)[C@H](C(C)C)N(C)C1=O
- IC50 [2]: 0.89 µM
- IC20 [2]: 0.31 µM
- Pgp AbA/analogue ratio [3]: 2.7

Compound: CC[C@@H](C)[C@@H]1NC(=O)[C@@H]2CCCN2C(=O)[C@H](Cc2ccccc2)N(C)C(=O)[C@H](Cc2ccccc2)NC(=O)[C@H](C(C)C)N(C)C(=O)[C@@H]([C@@H](C)CC)OC(=O)[C@H]([C@H](C)CO)N(C)C(=O)[C@H](CC(C)C)NC(=O)[C@H](C(C)C)N(C)C1=O [listing 1 of 2 here]
- MIC (Saccharomyces cerevisiae [1]): 6.3 µg/mL (≈ 5.72 µM)

Compound: CC[C@@H](C)[C@@H]1NC(=O)[C@@H]2CCCN2C(=O)[C@H]([C@H](O)c2ccccc2)N(C)C(=O)[C@H](Cc2ccccc2)NC(=O)[C@H](C(C)C)N(C)C(=O)[C@@H]([C@@H](C)CC)OC(=O)[C@H](C(C)C)N(C)C(=O)[C@H](CC(C)C)NC(=O)[C@H](C(C)C)N(C)C1=O
- IC50 [2]: 1.36 µM
- IC20 [2]: 0.46 µM
- Pgp AbA/analogue ratio [3]: 1.7
- antifungal AbA/analogue ratio (Saccharomyces cerevisiae [4]): 0.25

Compound: CC[C@@H](C)[C@@H]1NC(=O)[C@@H]2CCCN2C(=O)[C@H](Cc2ccccc2)N(C)C(=O)[C@H](Cc2ccccc2)NC(=O)[C@H](C(C)C)N(C)C(=O)[C@@H]([C@@H](C)CC)OC(=O)[C@H](C(C)(C)O)N(C)C(=O)[C@H](CC(C)C)NC(=O)[C@H](C(C)C)NC1=O
- IC50 [2]: 7.55 µM
- IC20 [2]: 2.67 µM
- Pgp AbA/analogue ratio [3]: 0.3
- antifungal AbA/analogue ratio (Saccharomyces cerevisiae [4]): 0.25

Compound: CC[C@@H](C)[C@@H]1NC(=O)[C@@H]2CCCN2C(=O)[C@H](Cc2ccccc2)N(C)C(=O)[C@H](Cc2ccccc2)NC(=O)[C@H](C(C)C)N(C)C(=O)[C@@H]([C@@H](C)CC)OC(=O)C(=C(C)C)N(C)C(=O)[C@H](CC(C)C)NC(=O)[C@H](C(C)C)N(C)C1=O
- IC50 [2]: 0.18 µM
- IC20 [2]: 0.06 µM
- Pgp AbA/analogue ratio [3]: 12.5
- antifungal AbA/analogue ratio (Saccharomyces cerevisiae [4]): < 0.016

Compound: CC[C@H](C)[C@@H]1NC(=O)[C@@H]2CCCN2C(=O)[C@@H](Cc2ccccc2)N(C)C(=O)[C@H](Cc2ccccc2)NC(=O)[C@H](C(C)C)N(C)C(=O)[C@@H]([C@@H](C)CC)OC(=O)[C@H](C(C)(C)O)N(C)C(=O)[C@H](CC(C)C)NC(=O)[C@H](C(C)C)N(C)C1=O
- IC50 [5]: 2.73 µM
- IC20 [2]: 0.91 µM
- MIC (Saccharomyces cerevisiae [1]): 0.2 µg/mL (≈ 0.182 µM)

Compound: CC[C@@H](C)[C@@H]1NC(=O)[C@@H]2CCCN2C(=O)[C@H](Cc2ccccc2)N(C)C(=O)[C@H](Cc2ccccc2)NC(=O)[C@H](C(C)C)N(C)C(=O)[C@@H]([C@@H](C)CC)OC(=O)[C@H](C(C)(C)O)N(C)C(=O)[C@H](CC(C)C)NC(=O)C(C(C)C)OC1=O (stereo partly drawn)
- MIC (Saccharomyces cerevisiae [1]): > 25 µg/mL

Compound: CC[C@@H](C)[C@@H]1NC(=O)[C@@H]2CCCN2C(=O)[C@H](Cc2ccccc2)N(C)C(=O)[C@H](Cc2ccccc2)NC(=O)[C@H](C(C)C)N(C)C(=O)[C@@H]([C@@H](C)CC)OC(=O)[C@H]([C@H](C)CO)N(C)C(=O)[C@H](CC(C)C)NC(=O)[C@H](C(C)C)N(C)C1=O [listing 2 of 2 here]
- IC50 [2]: 1.09 µM
- IC20 [2]: 0.36 µM
- Pgp AbA/analogue ratio [3]: 2.1
- antifungal AbA/analogue ratio (Saccharomyces cerevisiae [4]): 0.06

Compound: CC[C@@H](C)[C@@H]1NC(=O)CCCCCCCNC(=O)[C@H](C(C)C)N(C)C(=O)[C@@H]([C@@H](C)CC)OC(=O)[C@H](C(C)(C)O)N(C)C(=O)[C@H](CC(C)C)NC(=O)[C@H](C(C)C)N(C)C1=O [listing 2 of 2 here]
- MIC (Saccharomyces cerevisiae [1]): > 25 µg/mL

Compound: CC[C@@H](C)[C@@H]1NC(=O)[C@@H]2CCCN2C(=O)[C@H](Cc2ccccc2)N(C)C(=O)[C@H](C2CCCCC2)NC(=O)[C@H](C(C)C)N(C)C(=O)[C@@H]([C@@H](C)CC)OC(=O)[C@H](C(C)(C)O)N(C)C(=O)[C@H](CC(C)C)NC(=O)[C@H](C(C)C)N(C)C1=O [listing 2 of 2 here]
- IC50 [2]: 5.88 µM
- IC20 [2]: 1.45 µM
- Pgp AbA/analogue ratio [3]: 0.5
- antifungal AbA/analogue ratio (Saccharomyces cerevisiae [4]): 0.25
